pIC50: −log10 of the molar value.
Columns and labels:
[1] = system: Mus musculus; experiment: Effect on calcium level in mouse at 1 […] after four diurnal doses; assay type: functional, organism-based
In short: (§1)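 Mice received four diurnal administrations of drug in Miglyol vehicle, with vehicle-dosed controls, across a series of dose levels. Calcium levels (mg/dL) were then measured and reported with standard errors. The […] was assigned from these calcium levels.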

[2] = system: Mus musculus; experiment: Effect on calcium level in mouse at 3 […] after four diurnal doses; assay type: functional, organism-based; in short: as §1
[3] = Maximum tolerated dose in mouse; assay type: ADME, organism-based; conditions: in vivo
[4] = Inhibition of INFgamma release in MLR cells; assay type: functional, cell-based; conditions: Homo sapiens
[5] = Inhibition of INFgamma release in MLR cells relative to calcitriol; assay type: functional, Homo sapiens
[6] = system: Mus musculus; experiment: Effect on calcium level in mouse at 0.3 ug/kg after four diurnal doses
[7] = system: Kidney; experiment: Metabolic stability in rat kidney perfusate; assay type: ADME, tissue-based
[8] = system: Mus musculus; experiment: Effect on calcium level in mouse at 10 […] after four diurnal doses; assay type: functional, organism-based; in short: as §1
[9] = system: Mus musculus; experiment: Effect on calcium level in mouse at 30 […] after four diurnal doses; assay type: functional, organism-based; in short: as §1
[10] = system: Mus musculus; experiment: Effect on calcium level in mouse at 100 […] after four diurnal doses; assay type: functional, organism-based; in short: as §1

| Compound | Calcium level [1] | Calcium level [2] | MTD [3] | pIC50 [4] | Ratio IC50 [5] | Calcium level [6] | Stability [7] | Calcium level [8] | Calcium level [9] | Calcium level [10] |
| --- | --- | --- | --- | --- | --- | --- | --- | --- | --- | --- |
| C=C1/C(=C\C=C2/CCC[C@]3(C)[C@@H]([C@@H](CCCC(C)(C)O)CC[C@@H](O)C(C)(C)O)CC[C@@H]23)C[C@@H](O)C[C@@H]1O | 9.73 mg/dL | 9.63 mg/dL | 3 µg/kg | 9.24 | 18 | 9.8 mg/dL | – | – | – | – |
| C=C1/C(=C\C=C2/CCC[C@]3(C)[C@@H]([C@H](C)CCCC(C)(C)O)CC[C@@H]23)C[C@@H](O)C[C@@H]1O [CALCITRIOL] | – | – | – | – | – | – | < 50% | – | – | – |
| C=C1/C(=C\C=C2/CCC[C@]3(C)[C@@H]([C@H](CCCC(C)(C)O)CC[C@@H](O)C(C)(C)O)CC[C@@H]23)C[C@@H](O)C[C@@H]1O | 9.7 mg/dL | 9.73 mg/dL | 3 µg/kg | 10.10 | 2.5 | 9.6 mg/dL | – | – | – | – |
| CC(C)(O)CCC[C@H](CC[C@@H](O)C(C)(C)O)[C@H]1CC[C@H]2/C(=C/C=C3C[C@@H](O)C[C@H](O)C3)CCC[C@]12C | 9.63 mg/dL | 9.37 mg/dL | 30 µg/kg | 9.11 | 31 | – | – | 9.57 mg/dL | 9.77 mg/dL | 10.8 mg/dL |
| C=C1/C(=C\C=C2/CCC[C@]3(C)[C@@H](C(CCCC(C)(C)O)CCCC(C)(C)O)CC[C@@H]23)C[C@@H](O)C[C@@H]1O | 11.1 mg/dL | 12.3 mg/dL | < 1 µg/kg | 11.40 | 0.1 | – | 80% | 16.7 mg/dL | – | – |
| CC(C)(O)CCCC(CCCC(C)(C)O)[C@H]1CC[C@H]2/C(=C/C=C3C[C@@H](O)C[C@H](O)C3)CCC[C@]12C | – | 10 mg/dL | 3 µg/kg | 10.36 | 1.8 | – | 80% | 12.5 mg/dL | 16.5 mg/dL | – |
| CC(C)(O)CCC[C@@H](CC[C@@H](O)C(C)(C)O)[C@H]1CC[C@H]2/C(=C/C=C3C[C@@H](O)C[C@H](O)C3)CCC[C@]12C | 9.53 mg/dL | 9.9 mg/dL | > 100 µg/kg | 8.41 | 160 | – | – | 9.43 mg/dL | 9.43 mg/dL | 9.57 mg/dL |

— ChEMBL document CHEMBL1149273, “Calcitriol derivatives with two different side chains at C-20. II. Diastereoselective syntheses of the metabolically produced 24(R)-hydroxygemini” (J Med Chem, 2004)
